Tb hexokinase = Trypanosoma brucei hexokinase 1 inhibitors, primary screen, biochemical, G6PDH-coupled NADH absorbance, MLSCN library; recombinant TbHK1, G6PDH-coupled NADH A340; inhibition, % at 10 µM; actives 0.11% (n = 220,000); AID 1430, 2008;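 active means inhibition of 50% or more in the single-dose primary screen; inactive means inhibition below 50%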
PfG6PD inh = PfG6PD enzyme inhibitors, primary screen, biochemical, fluorescence intensity, uHTS. actives 0.78% (n = 350,000). inhibition, % at 20 µM. PfGluPho enzyme, NADPH resazurin-diaphorase fluorescence. glucose-6-phosphate dehydrogenase-6-phosphogluconolactonase (Plasmodium falciparum 3D7). AID 504690, 2011;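 active means inhibition reaching at least a set limit at 20 µM in the primary screen, cut at about 59% in these data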
HKDC1 inh = HKDC1 hexokinase inhibitors, primary screen, biochemical, fluorescence, uHTS | Q2TB90 | recombinant HKDC1, G6PDH/diaphorase resazurin coupled fluorescence | inhibition, % at 20 µM | actives 0.16% (n = 340,000);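 active means inhibition above about 35% when tested at 20 µM, limit read from the data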
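System: Recombinant HKDC1 hexokinase | Amount: HKDC1 at 5 µg/mL | Reagent: Glucose with 1 mM ATP | Doses: Single 20 µM dose | Incubation: Reaction time 90 min, room temperature, protected from light | Signal: Coupled resazurin fluorescence, excitation 525 nm, emission 613 nm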
Diaphorase inh = diaphorase inhibitors and chemical oxidizers, primary screen, counter-screen for diaphorase-coupled primary assays, biochemical, uHTS, resorufin fluorescence | actives 0.69% (n = 190,000) | diaphorase resazurin-to-resorufin fluorescence, NADH, 16 min; bacterial (C. kluyveri) enzyme, not human | inhibition, % at 20 µM | AID 1217, 2008;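 active means primary screen inhibition at 20 µM above a set limit, cut at about 50% in these data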
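Assay system – diaphorase enzyme from Clostridium kluyveri · Amount – diaphorase 0.14 U/mL (working solution) · Times – reaction incubation of 16 min at room temperature · Controls – No-NADH positive control and DMSO neutral control · Signal – resorufin fluorescence 544/590 nm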
G6PDH counter = L. mesenteroides G6PDH inhibitors, counter-screen for G6PDH-coupled screening assays, biochemical, Leuconostoc mesenteroides enzyme; actives 0.12% (n = 200,000); AID 1020, 2008; Purified L. mesenteroides G6PDH, diaphorase/resazurin coupled fluorescence, 45 min; inhibition, % at 5 µM; in the data active means inhibition above about 50%
HKDC1 act conf = HKDC1 hexokinase activators, confirmation, biochemical, single concentration | shares compounds with HKDC1 inh | AID 504708, 2011 | recombinant HKDC1, G6PDH/diaphorase resazurin fluorescence; active compounds read low | actives 14% (n = 740) | inhibition, % at 20 µM;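 active means inhibition at or below a set negative limit, negative inhibition meaning the enzyme was activated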
PfG6PD confirm = PfG6PD inhibitors, hit retest, confirmation, biochemical, fluorescence intensity, single concentration; inhibition, % at 20 µM; recombinant PfGluPho, NADPH-diaphorase-resazurin fluorescence; actives 34% (n = 2,400); shares compounds with PfG6PD inh;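 active means inhibition of at least 50% at 20 µM in any single replicate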
Diaphorase 10uM = diaphorase inhibitors and chemical oxidizers, confirmation, counter-screen for P. falciparum G6PD inhibitor project, biochemical, fluorescence intensity, 10 µM NADPH | shares compounds with PfG6PD inh | diaphorase-coupled resazurin reduction, NADPH 10 uM | inhibition, % at 20 µM | AID 504862, 2011 | actives 39% (n = 820);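 active means average inhibition reaching 50% or more with the compound at 20 µM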;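 further: resorufin red fluorescence formed as diaphorase reduces resazurin using NADPH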
Diaph ctr 30uM = diaphorase inhibitors and chemical oxidizers, confirmation, counter-screen for P. falciparum G6PD inhibitor project, biochemical, fluorescence intensity, 30 µM NADPH. AID 504863, 2011. inhibition, % at 20 µM. actives 29% (n = 820). shares compounds with PfG6PD inh. Diaphorase/resazurin coupled assay, resorufin fluorescence;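 active means inhibition averaging 50% or more, tested at 20 µM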
Hits are given with their value; - = inactive; . = no result given; ! = not active in a repeat. In the library only some 1.3% were active in any assay of this set; here they are far more common.

SMILES | Tb hexokinase | PfG6PD inh | HKDC1 inh | Diaphorase inh | G6PDH counter | HKDC1 act conf | PfG6PD confirm | Diaphorase 10uM | Diaph ctr 30uM
CCOC(=O)C1CCC(C(=O)OCC)N1c1ccc(C=O)cc1 (centres undefined) | . | - | . | . | . | . | . | . | .
Cc1ccc(S(=O)(=O)Nc2cc3c(cc2C#N)OCO3)cc1C(N)=O | . | - | - | . | . | . | . | . | .
CCC(C)C(CO)NCCCn1cnc2c(OC)ncnc21 (centres undefined) | . | - | . | . | . | . | . | . | .
Oc1ccc(Nc2nc(-c3ccc(O)cc3)cs2)cc1 | - | - | - | - | - | . | . | . | .
CCOc1ccc(Oc2ccccc2NC(=O)CCc2nc3ccccc3c(=O)[nH]2)cc1 | . | - | . | . | . | . | . | . | .
COC(=O)C(Cc1ccccc1)NC(=O)CC(C)CC(=O)Nc1ccc(OC)cc1OC (centres undefined) | . | - | - | . | . | . | . | . | .
COc1cc(/C=C2\SC(c3ccccc3)=NC2=O)cc(Cl)c1O | - | 61 | 49 | 64 | - | - | - | . | .
O=C1C(Cl)=C(NC(=O)c2ccccc2)C(=O)C(Cl)=C1NC(=O)c1ccccc1 | . | 114 | 43 | . | . | - | 110 | 86 | 61
CC1=NOC(=O)/C1=C\c1ccc(-c2cc(Cl)ccc2Cl)o1 | - | 80 | 57 | - | - | - | - | . | .
CNCc1ccccc1Sc1cc(O)ccc1O | - | 92 | 64 | - | 58 | - | 97 | 53 | -
COc1ccc(Nc2cc3n(c(=O)n2)CCc2cc(OC)c(OC)cc2-3)c(C)c1 | . | - | - | . | . | . | . | . | .
CCc1ccccc1NC(=O)CNC(=O)c1ccc(S(=O)(=O)NCc2ccco2)cc1 | . | - | . | . | . | . | . | . | .
N#Cc1c(NC(=O)c2ccccc2)sc2c1CCCCC2 | - | - | - | - | - | . | . | . | .
CCc1ccc(S(=O)(=O)/N=C2\C=C(Nc3ccc(C(=O)O)cc3)C(=O)c3ccccc32)cc1 | . | 65 | 54 | . | . | - | - | . | .
COc1cc(/C=C2\SC(c3ccc(C)cc3)=NC2=O)ccc1O | - | 64 | - | - | - | - | 54 | - | -
COC(=O)c1ccccc1NC1=C/C(=N\S(=O)(=O)c2ccc(C(=O)O)cc2)c2ccccc2C1=O | . | 96 | 82 | . | . | - | 86 | 64 | 64
NC(=S)N/N=C/c1ccc(Br)o1 | - | - | - | - | - | - | . | . | .
Cc1c(Cc2ccccc2)sc(NC(=O)Cc2ccccc2)c1C(N)=O | - | - | - | . | . | - | . | . | .
CC(=O)c1cccc(NC(=O)C2CCN(S(=O)(=O)c3ccc(F)cc3)CC2)c1 | - | - | - | - | - | . | . | . | .
Cc1ccc(S(=O)(=O)/N=C2\C=C(Nc3cccc(C(=O)O)c3)C(=O)c3ccccc32)cc1 | . | 67 | 45 | . | . | - | 69 | 89 | 86
O=C(O)C1CCC(C(=O)O)O1 (centres undefined) | . | - | - | . | . | . | . | . | .
O=C(COC(=O)c1ccccc1NC(=O)c1ccco1)Nc1ccc2c(c1)OCO2 | - | - | - | - | - | . | . | . | .
Cc1ccc2nc(SCc3nnc(-c4ccccc4)o3)[nH]c2c1 | - | - | - | - | - | . | . | . | .
CCn1cc(C(=O)NCc2cccnc2)c2cc(OC)c(OC)cc2c1=O | - | - | - | - | - | . | . | . | .
CCOc1ccc(S(=O)(=O)Nc2cc(SCC(=O)O)c(O)c3ccccc23)cc1 | . | 104 | 60 | . | . | - | 97 | - | -
SMILES | Tb hexokinase | PfG6PD inh | HKDC1 inh | Diaphorase inh | G6PDH counter | HKDC1 act conf | PfG6PD confirm | Diaphorase 10uM | Diaph ctr 30uM
CC1(C)Cc2c(sc(NC(=O)C(=O)N3CCCCC3)c2C(=O)O)CO1 | . | - | - | . | . | . | . | . | .
O=C(C1CCN(S(=O)(=O)c2ccccc2)CC1)N1CCN(Cc2ccccc2)CC1 | . | - | - | . | . | . | . | . | .
CCC1CCc2sc(C(=O)NC3CCN(Cc4ccccc4)CC3)cc2C1 (centres undefined) | . | - | - | . | . | . | . | . | .
Oc1ccc(Br)cc1CNc1cccc2cccnc12 | . | 72 | 40 | . | . | - | - | . | .
C=CC(=O)N1C/C(=C/c2ccc(Cl)cc2)C(=O)/C(=C\c2ccc(Cl)cc2)C1 | . | 76 | 45 | . | . | - | - | . | .
O=C1C(Nc2ccccc2)=C/C(=N/S(=O)(=O)c2cccs2)c2ccccc21 | - | 110 | 68 | - | - | - | 92 | 78 | 80
Cc1ccc(S(=O)(=O)/N=C2/C=C(Sc3ncn[nH]3)C(=O)c3ccccc32)cc1 | - | 120 | 69 | - | - | - | 103 | 89 | 93
Clc1ccc(N=c2ssnc2Cl)nc1 | - | 87 | - | . | - | -80 | 52 | - | -
NC(=S)N/N=C/c1ccc(-c2cc(Cl)c(Cl)cc2Cl)o1 | - | - | - | - | - | . | . | . | .
COC(=O)c1ccccc1NC1=C/C(=N\S(=O)(=O)c2cccs2)c2ccccc2C1=O | - | 101 | 39! | - | - | - | 67 | - | -
CCN(CC)c1ccc(NC(=O)c2ccccc2Br)cc1S(=O)(=O)Nc1ccccc1OC | - | 86 | - | - | - | - | 64 | - | -
CC(C)(C=O)C1=CC(=O)c2ccccc2C1=O | - | 119 | 51 | - | - | - | 103 | 85 | 66
CC(=O)N(C1=C(Cl)C(=O)c2ccccc2C1=O)C1CCCCC1 | - | 116 | 58 | . | . | - | 113 | 98 | 95
CC[C@@H](NS(=O)(=O)c1ccc(C)cc1)C(=O)Oc1ccc2c3c(c(=O)oc2c1)CCC3 | - | - | - | - | - | - | . | . | .
COC1=C(Br)C(=O)c2ncccc2C1=O | . | 112 | 56 | . | . | - | 91 | 73 | 75
CCS(=O)(=O)c1ccc2oc(SCC(=O)NCCc3ccccc3)nc2c1 | - | - | - | - | - | . | . | . | .
CCc1ccc(S(=O)(=O)Nc2cc(SCC(=O)O)c(O)c3ccccc23)cc1 | - | 89 | 54 | - | - | - | 81 | - | -
Cc1ccc(S(=O)(=O)/N=C2\C=C(Nc3cccc(C(=O)O)c3)C(=O)c3ccccc32)c(C)c1 | . | 70 | 39 | . | . | - | - | . | .
O=S(=O)(Nc1cccc2ccccc12)c1ccccc1F | . | - | - | . | . | . | . | . | .

Assay outcomes (PubChem)
